ChEMBL document CHEMBL3124921, “Discovery of nitropyridine derivatives as potent HIV-1 non-nucleoside reverse transcriptase inhibitors via a structure-based core refining approach” (Eur J Med Chem, 2014)

Tests used:
[1] = Selectivity index, ratio of CC50 for human MT4 cells to EC50 for HIV-2 ROD infected in human MT4 cells; assay type: toxicity, cell-based; settings: read-out: Ratio CC50/EC50
In short: (§1)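 MT-4 cells are seeded at 6 × 10⁵ cells/mL. Serial fivefold compound dilutions go into two triplicate series, one mock-infected and one virus-infected. After 5 days, viability is read by MTT reduction to formazan, with absorbance at 540 and 690 nm. EC50 comes from infected wells and CC50 from mock-infected wells. SI = CC50/EC50.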

[2] = Selectivity index, ratio of CC50 for human MT4 cells to EC50 for wild type HIV-1 3B infected in human MT4 cells; assay type: toxicity, cell-based; settings: read-out: Ratio CC50/EC50
In short: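 HIV-1 IIIB is added at 100–300 CCID50 per well to MT-4 cells seeded at 6 × 10⁵ cells/mL. Fivefold serial compound dilutions are run in triplicate, with a parallel mock-infected series for cytotoxicity. MTT viability is read at 540 and 690 nm after 5 days. SI = CC50 (mock-infected) / EC50 (infected).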

[3] = Selectivity index, ratio of CC50 for human MT4 cells to EC50 for HIV-1 RES056 harboring reverse transcriptase K103N/Y181C double mutant infected in human MT4 cells; assay type: toxicity, cell-based; settings: read-out: Ratio CC50/EC50; in short: as §1
[4] = Cytotoxicity against human MT4 cells assessed as growth inhibition after 5 days by MTT assay; assay type: cell-based
In short: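 Mock-infected MT-4 cells (6 × 10⁵ cells/mL) were run in parallel triplicate wells with serial fivefold compound dilutions added from 10× stocks and culture medium instead of virus. Viability was measured by MTT at day 5, reading absorbance at 540 and 690 nm.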

[5] = system: Human immunodeficiency virus 2; experiment: Antiviral activity against HIV-2 ROD infected in human MT4 cells assessed as protection against virus-induced cytopathogenicity after 5 days by MTT assay; assay type: functional, organism-based; settings: Human immunodeficiency virus 2, ISOLATE ROD, MT4, 120 h
In short: (§2)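 Compounds added at the start as 10× stocks to triplicate wells, then serially diluted fivefold. Virus stock at […] CCID50 was added to MT-4 cells resuspended at 6 × 10⁵ cells/mL. Viability was read by MTT reduction to formazan five days post-infection, with absorbance measured at 540 and 690 nm. EC50 is the concentration protecting against virus-induced cytopathicity.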

[6] = system: Human immunodeficiency virus 1; experiment: Antiviral activity against HIV-1 RES056 harboring reverse transcriptase K103N/Y181C double mutant infected in human MT4 cells assessed as protection against virus-induced cytopathogenicity after 5 days by MTT assay; assay type: functional, organism-based; settings: Human immunodeficiency virus 1, RES056, MT4, 120 h; in short: as §1
[7] = system: Human immunodeficiency virus 1; experiment: Antiviral activity against wild type HIV-1 3B infected in human MT4 cells assessed as protection against virus-induced cytopathogenicity after 5 days by MTT assay; assay type: functional, organism-based; settings: Human immunodeficiency virus 1, 3B, MT4, 120 h; in short: as §2
[8] = biological target: Human immunodeficiency virus type 1 reverse transcriptase (Human immunodeficiency virus 1, UniProt Q72547); experiment: Inhibition of wild type HIV-1 reverse transcriptase using […] as template/primer assessed as inhibition of biotin-dUTP incorporation after 1 hr by microtiter plate ELISA reader analysis

| Compound | selectivity ratio [1] | selectivity ratio [2] | selectivity ratio [3] | CC50 at 120 h [4] [µM] | EC50 [5] [µM] | EC50 [6] [µM] | EC50 [7] [µM] | IC50 [8] [µM] |
| --- | --- | --- | --- | --- | --- | --- | --- | --- |
| Cc1cccc(C)c1Nc1cc(Nc2ccc(C#N)cc2)ncc1[N+](=O)[O-] | < 1 | < 1 | < 1 | 12.8 | > 12.8 | > 12.8 | > 12.8 | – |
| Cc1cccc(C)c1Oc1cc(Nc2ccc(C#N)cc2)ncc1[N+](=O)[O-] | < 1 | 214 | < 1 | 126 | > 126 | > 126 | 0.58 | – |
| Cc1cc(C)c(Oc2cc(Nc3ccc(C#N)cc3)ncc2[N+](=O)[O-])c(C)c1 | < 1 | 1250 | < 1 | 69.9 | > 69.9 | > 69.9 | 0.056 | 6.9 |
| Cc1cc(C#N)cc(C)c1Oc1cc(Nc2ccc(C#N)cc2)ncc1[N+](=O)[O-] | < 1 | 339 | < 1 | 36.1 | > 36.1 | > 36.1 | 0.11 | 8.5 |
| Cc1cc(Br)cc(C)c1Oc1cc(Nc2ccc(C#N)cc2)ncc1[N+](=O)[O-] | < 1 | 45 | < 1 | 12.3 | > 12.3 | > 12.3 | 0.27 | – |
| Cc1cc(Cl)cc(C)c1Oc1cc(Nc2ccc(C#N)cc2)ncc1[N+](=O)[O-] | < 1 | 70 | < 1 | 11.1 | > 11.1 | > 11.1 | 0.16 | – |
| COc1cccc(OC)c1Oc1cc(Nc2ccc(C#N)cc2)ncc1[N+](=O)[O-] | < 1 | 74 | < 1 | 319 | > 319 | > 319 | 4.28 | – |
| N#Cc1ccc(Nc2cc(Oc3c(Cl)cccc3Cl)c([N+](=O)[O-])cn2)cc1 | < 1 | 44 | < 1 | 27.7 | > 27.7 | > 27.7 | 0.62 | – |
| N#Cc1ccc(Nc2cc(Oc3c(Cl)cc(Cl)cc3Cl)c([N+](=O)[O-])cn2)cc1 | < 1 | 97 | < 1 | 16.2 | > 16.2 | > 16.2 | 0.17 | – |
| N#Cc1ccc(Nc2cc(Oc3c(Cl)cc([N+](=O)[O-])cc3Cl)c([N+](=O)[O-])cn2)cc1 | < 1 | 2 | < 1 | 26.5 | > 26.5 | > 26.5 | 16.8 | – |
| N#Cc1ccc(Nc2cc(Oc3c(Br)cc(Br)cc3Br)c([N+](=O)[O-])cn2)cc1 | < 1 | 65 | < 1 | 7.49 | > 7.49 | > 7.49 | 0.11 | – |
